By CC50 is commonly meant the concentration giving 50% cytotoxicity. A high value points to lower toxicity to the cells. One may read the DC50 as the midpoint of the concentration-degradation curve. A lower DC50 goes with degradation at low concentration.

The source made the active and inactive calls. The calls are words filed in the database; no cut-off is given here.

The record followed here is ChEMBL document CHEMBL4400516, “A novel cereblon modulator for targeted protein degradation” (Eur J Med Chem, 2019).

The test system of one data set is NCI-H929. Nature of the data set: Antiproliferative activity against human NCI-H929 cells after 72 hrs by WST-1 assay. The note with it: NCI-H929, 72 h. In kind it is functional. Summed up: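 NCI-H929 myeloma cells (RPMI-1640, 10% FBS, 0.05 mM 2-mercaptoethanol) seeded at 30% confluency and dosed the next day. After 72 h, WST-1 reagent added and absorbance at 450 nm read. IC50 from nonlinear log(inhibitor) versus response fit.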
On the technique in general: Formazan colour is commonly taken as a measure of viable cells.

In a further data set the test system is TMD8. Nature of the data set: Antitumor activity against human TMD8 cells xenografted in CB-17/IcrCri SCID mouse assessed as tumor growth inhibition at 50 mg/kg, ip qd for 14 days measured during compound dosing. In kind it is functional, organism-based. In a few lines: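 Female CB-17/IcrCri-scid mice carried subcutaneous TMD8 tumours in the right flank. Dosing began at about 150 mm3 mean tumour volume: 50 mg/kg i.p. once daily for 14 days in 20% PEG 400 / 3% Tween 80 in PBS, with DMSO as control. Calipers twice weekly; volume = length x width² x 0.5. Mean ± SE, n = 6.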

Data set [1] can be described thus: Toxicity in CB-17/IcrCri SCID mouse xenografted with human TMD8 cells assessed as change in body weight at 50 mg/kg, ip qd for 14 days measured twice weekly during compound dosing. To be noted: in vivo, 336 h. Format: organism-based. On the technique in general: A xenograft is tissue or cells of one species grown in another, often human tumour cells in immunodeficient mice.

Data set [2] is described as follows: Toxicity in CB-17/IcrCri SCID mouse xenografted with human TMD8 cells assessed as adverse effect at 50 mg/kg, ip qd for 14 days. To be noted: in vivo, 336 h. Format: organism-based. In a few lines:
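TMD8 subcutaneous xenografts in female CB-17/IcrCri-scid mice dosed i.p. at 50 mg/kg daily for 14 days in 20% PEG 400 / 3% Tween 80 in PBS, starting at about 150 mm3 tumours. Animals observed daily for signs of morbidity or mortality.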

Data set [3] has as its target T1, Protein cereblon/Bromodomain-containing protein 4 (Homo sapiens, UniProt O60885+Q96SW2). Nature of the data set: Induction of CRBN-mediated BRD4 degradation in human 22RV1 cells measured after 24 hrs by immunoblotting analysis. In kind it is cell-based.
Another data set deals with CWR22R. Nature of the data set: Antiproliferative activity against human 22Rv1 cells after 72 hrs by CelTiter-Glo reagent-based luminescence assay. To be noted: 22Rv1, 72 h. Format: functional. In a few lines:
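22Rv1 cells, 15,000 per well, exposed to compound at indicated concentrations for 72 hr. Viability read by CellTiter-Glo luminescence; relative growth versus DMSO-treated control. IC50 from nonlinear log(inhibitor) versus response fit.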

The target in data set [4] is T1, Protein cereblon/Bromodomain-containing protein 4. Nature of the data set: Induction of CRBN-mediated BRD4 degradation in human 22RV1 cells in presence of proteasome inhibitor bortezomib by immunoblotting analysis. Format: cell-based.
For data set [5] the target is unchanged. Nature of the data set: Induction of CRBN-mediated BRD4 degradation in human 22RV1 cells in presence of neddylation inhibitor MLN4924 by immunoblotting analysis. Format: cell-based.
Data set [6] concerns the target Bromodomain-containing protein 4 (Homo sapiens) (UniProt O60885). Nature of the data set: Induction of BRD4 degradation in CRBN knockdown human 22RV1 cells by immunoblotting analysis. Summed up: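 22Rv1 cells transfected with CRBN siRNA or negative-control siRNA using RNAiMAX. After 48 h, degrader added for 12 h. Lysates in HEPES/Triton X-100 buffer with protease inhibitor, then SDS-PAGE and immunoblot.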

Data set [7] concerns the target T1, Protein cereblon/Bromodomain-containing protein 4. Nature of the data set: Induction of CRBN-mediated BRD4 degradation in human 22RV1 cells in presence of JQ1 by immunoblotting analysis. Format: cell-based.
The target is the same in data set [8]. Nature of the data set: Induction of CRBN-mediated BRD4 degradation in human 22RV1 cells in presence of TD-106 by immunoblotting analysis. Format: cell-based. For orientation: In western blotting, separated proteins are transferred to a membrane and probed.
Data set [9] addresses Protein cereblon/Bromodomain-containing protein 3 (Homo sapiens) (UniProt Q15059+Q96SW2). Nature of the data set: Induction of CRBN-mediated BRD3 degradation in human 22RV1 cells up to 1000 nM measured after 24 hrs by immunoblotting analysis. Format: cell-based. Summed up: (§1)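 22Rv1 prostate cancer cells (RPMI-1640, 10% FBS) given a 24 h dose titration. Lysates in HEPES/Triton X-100 buffer with protease inhibitor, then SDS-PAGE, nitrocellulose transfer and immunoblot.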

Data set [10] deals with Protein cereblon/Bromodomain-containing protein 2 (Homo sapiens) (UniProt P25440+Q96SW2). Nature of the data set: Induction of CRBN-mediated BRD2 degradation in human 22RV1 cells up to 1000 nM measured after 24 hrs by immunoblotting analysis. Format: cell-based. Summed up:
as §1

The target in data set [11] is T1, Protein cereblon/Bromodomain-containing protein 4. Nature of the data set: Induction of Xpress-tagged CRBN (unknown origin)/FALG-tagged BRD4 (unknown origin) protein-protein interaction by immunoblotting analysis. In kind it is protein assay. Summed up: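 Cells co-transfected with Xpress-CRBN and FLAG-BRD4 using X-tremeGENE HP. Lysates incubated with anti-FLAG magnetic beads, 4 °C for 3 h. Beads washed in lysis buffer and 500 mM NaCl wash buffer, eluted in SDS sample buffer, and immunoblotted.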

Data set [12] addresses Protein cereblon/Zinc finger protein Aiolos (Homo sapiens) (UniProt Q96SW2+Q9UKT9). Nature of the data set: Induction of CRBN ubiquitin ligase-mediated IKZF3 degradation in human U266 cells up to 10 uM measured after 12 hrs by immunoblotting analysis.

T1 sequence (Q96SW2 whole entry, looked up, other chains not shown): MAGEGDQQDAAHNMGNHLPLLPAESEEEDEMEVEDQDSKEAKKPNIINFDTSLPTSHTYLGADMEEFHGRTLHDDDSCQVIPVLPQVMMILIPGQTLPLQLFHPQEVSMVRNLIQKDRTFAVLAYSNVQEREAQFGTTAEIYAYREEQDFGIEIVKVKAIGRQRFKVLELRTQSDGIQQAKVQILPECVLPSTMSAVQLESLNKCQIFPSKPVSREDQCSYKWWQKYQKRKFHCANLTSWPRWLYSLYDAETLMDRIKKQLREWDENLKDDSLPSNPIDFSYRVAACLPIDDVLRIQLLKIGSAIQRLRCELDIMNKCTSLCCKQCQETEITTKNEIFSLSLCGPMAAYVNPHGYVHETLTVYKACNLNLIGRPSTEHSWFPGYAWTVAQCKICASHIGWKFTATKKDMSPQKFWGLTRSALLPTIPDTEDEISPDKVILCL
Chain of Protein cereblon/Zinc finger protein Aiolos (Homo sapiens) (Q96SW2 whole entry, looked up): as the sequence (Q96SW2 whole entry, looked up, other chains not shown) above
Chain of Protein cereblon/Zinc finger protein Aiolos (Homo sapiens) (Q9UKT9 whole entry, looked up): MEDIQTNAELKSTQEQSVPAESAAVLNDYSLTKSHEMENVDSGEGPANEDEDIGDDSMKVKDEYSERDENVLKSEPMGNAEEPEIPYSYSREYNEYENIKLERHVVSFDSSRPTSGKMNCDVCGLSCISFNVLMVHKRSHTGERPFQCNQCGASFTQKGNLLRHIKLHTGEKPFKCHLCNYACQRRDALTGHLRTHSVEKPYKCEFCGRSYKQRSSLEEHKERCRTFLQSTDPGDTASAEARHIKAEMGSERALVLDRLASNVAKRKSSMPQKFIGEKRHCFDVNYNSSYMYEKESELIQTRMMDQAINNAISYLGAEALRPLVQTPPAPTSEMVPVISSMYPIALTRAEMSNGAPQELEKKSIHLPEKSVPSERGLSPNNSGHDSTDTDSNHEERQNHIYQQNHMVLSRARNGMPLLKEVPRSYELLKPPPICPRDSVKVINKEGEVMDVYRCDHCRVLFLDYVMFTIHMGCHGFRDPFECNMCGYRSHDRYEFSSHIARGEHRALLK
Chain of Protein cereblon/Bromodomain-containing protein 2 (Homo sapiens) (P25440 whole entry, looked up): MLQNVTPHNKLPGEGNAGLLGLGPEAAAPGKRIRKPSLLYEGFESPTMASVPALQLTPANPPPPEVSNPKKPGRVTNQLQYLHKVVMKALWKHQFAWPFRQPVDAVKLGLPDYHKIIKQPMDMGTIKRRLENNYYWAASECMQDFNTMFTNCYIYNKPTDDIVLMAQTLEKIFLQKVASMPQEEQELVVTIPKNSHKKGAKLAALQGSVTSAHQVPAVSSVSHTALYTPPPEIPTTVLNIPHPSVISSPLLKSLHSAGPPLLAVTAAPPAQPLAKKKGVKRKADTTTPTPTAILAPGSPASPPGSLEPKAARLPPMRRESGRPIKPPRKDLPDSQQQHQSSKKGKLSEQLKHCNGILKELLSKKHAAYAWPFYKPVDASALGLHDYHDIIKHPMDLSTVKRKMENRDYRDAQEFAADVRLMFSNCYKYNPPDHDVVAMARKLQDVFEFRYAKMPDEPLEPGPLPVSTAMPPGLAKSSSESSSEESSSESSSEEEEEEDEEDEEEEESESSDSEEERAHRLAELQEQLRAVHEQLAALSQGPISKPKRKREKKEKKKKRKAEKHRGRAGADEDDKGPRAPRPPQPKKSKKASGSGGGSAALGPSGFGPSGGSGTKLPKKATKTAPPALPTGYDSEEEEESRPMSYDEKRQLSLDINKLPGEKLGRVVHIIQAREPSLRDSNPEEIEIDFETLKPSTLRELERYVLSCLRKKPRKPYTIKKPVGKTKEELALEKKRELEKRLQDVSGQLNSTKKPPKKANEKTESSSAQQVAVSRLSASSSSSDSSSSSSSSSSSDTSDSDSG
Chain of Protein cereblon/Bromodomain-containing protein 2 (Homo sapiens) (Q96SW2 whole entry, looked up): as the sequence (Q96SW2 whole entry, looked up, other chains not shown) above
Chain of Protein cereblon/Bromodomain-containing protein 3 (Homo sapiens) (Q15059 2-726 limits assumed): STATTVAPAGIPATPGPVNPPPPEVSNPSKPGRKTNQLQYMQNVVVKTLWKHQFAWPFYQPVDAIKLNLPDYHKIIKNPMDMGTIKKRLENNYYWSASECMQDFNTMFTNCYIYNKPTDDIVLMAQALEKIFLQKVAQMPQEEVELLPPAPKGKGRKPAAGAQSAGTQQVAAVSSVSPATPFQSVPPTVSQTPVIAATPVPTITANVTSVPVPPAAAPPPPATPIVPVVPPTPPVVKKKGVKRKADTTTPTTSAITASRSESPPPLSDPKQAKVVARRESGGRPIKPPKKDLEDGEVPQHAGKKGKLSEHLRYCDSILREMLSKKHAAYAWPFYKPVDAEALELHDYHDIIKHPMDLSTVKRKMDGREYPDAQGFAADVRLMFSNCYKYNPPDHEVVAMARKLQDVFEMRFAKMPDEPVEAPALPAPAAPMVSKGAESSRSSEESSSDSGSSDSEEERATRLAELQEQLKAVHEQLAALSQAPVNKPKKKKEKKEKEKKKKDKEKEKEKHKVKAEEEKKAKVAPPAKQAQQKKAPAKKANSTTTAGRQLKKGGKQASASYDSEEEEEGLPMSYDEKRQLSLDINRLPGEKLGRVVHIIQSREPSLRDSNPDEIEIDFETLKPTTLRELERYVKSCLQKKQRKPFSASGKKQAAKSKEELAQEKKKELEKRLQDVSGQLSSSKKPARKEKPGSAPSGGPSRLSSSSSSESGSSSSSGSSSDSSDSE
Chain of Protein cereblon/Bromodomain-containing protein 3 (Homo sapiens) (Q96SW2 whole entry partner): as the sequence (Q96SW2 whole entry, looked up, other chains not shown) above

Compound `Nc1cccc2c1C(=O)N(C1CCC(=O)NC1=O)C2=O` (configuration not stated) [POMALIDOMIDE] displayed a cytotoxic concentration (CC50) with NCI-H929 of 35 nM.

In turn, `Nc1cccc2nnn(C3CCC(=O)NC3=O)c(=O)c12` (configuration not stated) came in with a CC50 in the data set with NCI-H929 of 39 nM. The TGI entry with TMD8 was “Active”. In addition, the Activity entry in data set [1] and in data set [2] was “Non-Toxic” throughout.

On to `Cc1sc2c(c1C)C(c1ccc(Cl)cc1)=N[C@@H](CC(=O)Nc1cccc(OCCOCCOCCNc3cccc4nnn(C5CCC(=O)NC5=O)c(=O)c34)c1)c1nnc(C)n1-2` (some centres not stated), for which the DC50 in data set [3] was 0.32 nM. It took 20.1 nM to reach half-maximal cytotoxicity in the data set with CWR22R (CC50). In addition, the result in [4], in data set [5], in data set [6], in data set [7] and in data set [8] was inactive. In addition, the result in [9], in data set [10], in data set [11] and in data set [12] was Active.

In data set [3], `Cc1sc2c(c1C)C(c1ccc(Cl)cc1)=N[C@@H](CC(=O)Nc1ccc(OCCOCCOCCNc3cccc4nnn(C5CCC(=O)NC5=O)c(=O)c34)cc1)c1nnc(C)n1-2` (some centres not stated) yielded a DC50 of 3.3 nM.
